Only some compounds are listed: those with a hit (about 2.9% of all), similar ones and a draw of the others.
HIV Env fusion – inhibitors of HIV-1 Env-driven cell-cell fusion, primary screen, HeLa-JRFL effector, CEM21 target cells, luciferase. inhibition, % at 12.3 µM. 360,000 compounds, 1.1% hits. AID 651610, 2012;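 active means mean replicate inhibition score of at least 50 and every replicate individually at or above 50; inconclusive means only one of the two criteria met; inactive means mean below 50 and not all replicates reaching 50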;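 further: 0% = plate neutral controls and 100% = maraviroc near 300 nM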
PAX8 inh HTS – inhibitors of PAX8-driven TPO luciferase reporter, primary screen, RMG-I cells, single concentration. SteadyGlo, 24 h. inhibition, % at 12.6 µM. 360,000 compounds, 1.2% hits. AID 652154, 2013;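 active means mean replicate inhibition at least 60% with every replicate also reaching 60%; inconclusive means only one of the two criteria is met; inactive means mean below 60% and not all replicates reaching 60%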;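 further: luciferase light reporting Pax8 driven TPO promoter activity; plate controls were median of neutral control wells for no effect and mitoxantrone controls for full effect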
CDK5 p35 inh – inhibitors of human CDK5/p35 kinase, primary screen, biochemical, single concentration; Cyclin-dependent kinase 5 (Homo sapiens) + Cyclin-dependent kinase 5 activator 1 (Homo …; Recombinant CDK5/p35, ADP-Glo luminescence, 60 min; inhibition, % at 10 µM; 330,000 compounds, 0.01% hits; AID 488839, 2010;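 active means highest replicate inhibition of at least 50% and at least 75% of replicates reaching 50%; inconclusive means only one of the two criteria met; inactive means both criteria failed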;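 further: plate controls were DMSO neutral control for no effect and GW8510 at 10 µM for full effect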
Target sequence (Q00535 whole entry, looked up): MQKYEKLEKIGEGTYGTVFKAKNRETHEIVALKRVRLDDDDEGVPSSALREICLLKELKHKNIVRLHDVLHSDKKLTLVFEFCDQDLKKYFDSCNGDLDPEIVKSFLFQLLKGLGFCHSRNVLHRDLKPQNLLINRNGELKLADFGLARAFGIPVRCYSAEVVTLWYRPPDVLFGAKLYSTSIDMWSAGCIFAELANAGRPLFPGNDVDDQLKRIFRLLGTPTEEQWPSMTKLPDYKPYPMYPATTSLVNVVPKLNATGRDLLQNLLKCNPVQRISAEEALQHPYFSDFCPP
Target sequence (Q15078 whole entry, looked up): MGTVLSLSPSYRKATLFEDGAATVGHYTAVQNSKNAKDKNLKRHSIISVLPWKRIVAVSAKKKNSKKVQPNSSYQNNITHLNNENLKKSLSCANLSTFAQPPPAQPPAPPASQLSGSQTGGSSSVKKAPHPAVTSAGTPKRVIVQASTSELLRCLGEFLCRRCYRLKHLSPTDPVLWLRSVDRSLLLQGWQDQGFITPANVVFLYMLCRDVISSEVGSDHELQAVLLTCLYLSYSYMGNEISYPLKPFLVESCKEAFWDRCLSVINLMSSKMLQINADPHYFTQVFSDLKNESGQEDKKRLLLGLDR
dFosB act-1 – activators of delta FosB homodimer, primary screen, biochemical, fluorescence polarization, TAMRA-CDK5 oligo, single point | Protein FosB (Mus musculus), P13346 | purified delta FosB; percent of positive-control signal above neutral wells | activation, % at 25 µM | 340,000 compounds, 0.99% hits | AID 493131, 2011;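 active means mean activation above about 17%, with every replicate also reaching it, limit read from the data, passing the limit was not always enough; inconclusive means only one of the two conditions met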
INS-1E GSIS act – GLuc luminescence reporter in INS-1E cells, primary screen for activators of glucose-dependent secretion of insulin; INS-1E GLuc reporter insulin secretion, 2-3 h; activation, % at 16.6 µM; 370,000 compounds, 0.61% hits;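 active means lowest replicate activation of at least 40%, so every replicate reaches that level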;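 further: 0% = median of neutral control wells and 100% = median of IBMX positive control wells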
Cneo AK release – Cryptococcus neoformans cell lysis inducers, primary screen, AK release luminescence, single concentration; C. neoformans lysis, adenylate kinase release luminescence, 4 h; normalised: neutral wells 0, clomiphene wells 100; AID 651654, 2012; lysis activity, % at 15 µM; 360,000 compounds, 0.2% hits;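 active means mean lysis activity across replicates of at least 80%, whatever share of replicates individually reach that level; inactive means mean lysis activity below 80%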
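read-out = cell lysis signal | test system = log-phase Cryptococcus neoformans yeast cells | input = cells at 5 × 10^6 per mL | medium = fresh YPD growth medium | signal = luminescent adenylate kinase detection reagent | timing = 4 h at 37 °C static, read 1 h later | dosing = single dose | controls = Clomiphene as positive lysis control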
dFosB act-2 – activators of mouse delta FosB DNA binding, confirmation, biochemical, fluorescence polarization, TAMRA-CDK5 oligo, cherry-picked samples | shares compounds with dFosB act-1 | 2,400 tested, under 10 active | AID 588690, 2011 | purified delta FosB; normalised: neutral wells 0, positive control 100 | activation, % at 24.9 µM;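 active means highest replicate activation at or above 34% and every replicate reaching that threshold; inconclusive means meets only one of the two criteria; inactive means meets neither criterion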;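 further: higher polarization means more probe DNA bound by delta FosB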
The depositor's hits bear a star; ? = inconclusive; nt = not tested or not shown; [ ] = remark or other dose.

SMILES	HIV Env fusion	PAX8 inh HTS	CDK5 p35 inh	dFosB act-1	INS-1E GSIS act	Cneo AK release	dFosB act-2
COc1ccc(NC(=O)C2Cc3c(-c4ccccc4Oc4ccccc4)ccnc3O2)cn1 (stereo not given)	25	33	nt	nt	-15	1	nt
CN(C)CCCN(C(=O)c1cc(-c2cccs2)nc2ccccc12)c1nc2ccc(F)cc2s1	-8	23	1	28*	98	0	5
CC(C)C#Cc1cnc2c(c1)C(=O)N([C@H](C)CO)C[C@@H](C)[C@H](CN(C)C(=O)Cc1ccncc1)O2	-34[16.7 µM]	0	nt	nt	-5	0	nt
Cn1cnc(S(=O)(=O)N2CC[C@H]3[C@H](CO)Nc4ccc(-c5ccccc5F)cc4[C@H]32)c1	nt	-10	nt	nt	-3	-8	nt
COc1ccc(COc2cc(-c3cccc(OC)c3)nc3ccc(NC(=O)c4cccnc4)cc23)cc1	10	65*	1	19*	-3	-2	0
COCCNC(=O)C[C@H]1CC[C@H]2[C@H](COc3ccc(NC(=O)Nc4ccccc4)cc3C(=O)N2C)O1	-2[16.7 µM]	8	nt	nt	10	2	nt
CCCN1C[C@H](C)[C@@H](OC)CN(C)C(=O)c2ccc(NS(=O)(=O)c3ccccc3)cc2OC[C@H]1C	-2[16.7 µM]	nt	nt	nt	-2	1	nt
Cc1nn(Cc2ccc(F)cc2)c2sc(C(=O)Nc3nccs3)cc12	4	-1	-2	49*	0	nt	7
C#CCOCCOCCOCCNc1nc(N2CCN(C(=O)[C@H](Cc3ccc(O)cc3)n3cc([C@@H](N)C(C)CC)nn3)CC2)nc(N2CCN(C(=O)[C@H](Cc3cc4ccccc4[nH]3)n3cc([C@@H](N)C(C)CC)nn3)CC2)n1 (stereo not given in full)	nt	nt	3	40*	nt	0	-7
CSc1ccccc1NC(=O)Cn1nnc(-c2ccc(S(C)(=O)=O)cc2)n1	-2	8	1	30*	-1	nt	6
Cc1ccc(S(=O)(=O)N2C[C@H](O)COC[C@H]3O[C@H](CC(=O)NCc4ccc(Cl)c(Cl)c4)CC[C@@H]32)cc1	nt	43	nt	nt	-17	2	nt
C[C@H](CO)N1C[C@H](C)[C@@H](CN(C)C(=O)CCC(F)(F)F)OCc2ccccc2-c2c(n(C)c3ccccc23)C1=O	50[16.7 µM]	5	nt	nt	-17	1	nt
CC(=O)Nc1cc2cc(NS(=O)(=O)c3ccc(Cl)cc3)ccc2oc1=O	-2	-18	-1	93*	-4	4	1
Cc1cc(C)c(C#N)c(SCC(=O)Nc2nnc(-c3ccccc3)s2)n1	nt	nt	2	39*	nt	2	0
C[C@H](CO)N1C[C@H](C)[C@@H](CN(C)Cc2ccc(Oc3ccccc3)cc2)Oc2ccc(NC(=O)C3CCCCC3)cc2C1=O	38[16.7 µM]	nt	nt	nt	-21	nt	nt
COc1ccc(NC(=O)c2cc(-c3ccc4c(c3)OCO4)on2)cc1OC	-7	-9	-1	33*	1	2	2
O=C(C[C@@H]1CC[C@H](NS(=O)(=O)c2ccc(F)cc2)[C@@H](CO)O1)N1CCC(Cc2ccccc2)CC1	12[16.7 µM]	16	nt	nt	-25	59	nt
O=C(CCNC(=O)c1ccccc1Cl)Nc1cc(C(F)(F)F)ccc1Cl	21	-19	-2	34*	nt	nt	6
Cc1cc(C(=O)N/N=C/c2cccc(OC(=O)c3cccc(Br)c3)c2)n[nH]1	-277	-14	0	30*	-3	-2	3
Cc1cc2oc(C(=O)Nc3ccc(S(=O)(=O)Nc4nccs4)cc3)cc(=O)c2cc1Cl	30	-7	1	37*	34	nt	1
Cc1ccc[n+](C(C)C(=O)c2ccc(-c3ccccc3)cc2)c1 (stereo not given)	7	57	3	-7	-48	1	nt
O=C(Nc1ccc(CN2CCOCC2)cc1)c1ccc(-c2cccc([N+](=O)[O-])c2)o1	14	-1	2	17*	9	-1	1
C/C(=N\NC(=S)NC1CCCCC1)c1ccc(C#N)cc1	-2	3	0	36*	nt	1	6
CO[C@H]1CN(C)C(=O)c2cc(NS(=O)(=O)CC(F)(F)F)ccc2OC[C@@H](C)N(C)C[C@H]1C	2[16.7 µM]	10	nt	nt	12	-3	nt

Assay outcomes from PubChem.
